In article PMC6516474 (Journal of the American Chemical Society, 2019):
Where two headings read alike, the source gives them in different places. Starred links: 1 amine or outer side, 2 acyl side, 3 side chain; linkers in the order of their positions; H or OH if unused. Positions of bridges follow the written chain, without caps; N, C: chain ends. Non-standard residues stand in square brackets, D forms with d. Residues, ends and D or L forms follow the SMILES beside them. Chains are numbered I, II in the order given. Actinocin(9to1) = Cc1c2oc3c(C)ccc(C(=O)[*:1])c3nc-2c(C(=O)[*:2])c(N)c1=O; NMeV = CN[C@H](C(=O)O)C(C)C; Sar = CNCC(=O)O

Key:
NIH-3T3 = assay: AlamarBlue proliferation assay, NIH-3T3; assay type: cell-based, mouse; conditions: for toxicity against NIH-3T3: 3 µM; for toxicity to NIH-3T3: growth inhibition screen at 1 and 3 µM; for EC50: read-out: EC50 NIH-3T3, NIH-3T3, inherently-insensitive line
HEK293T = assay: AlamarBlue proliferation assay, HEK293T; assay type: cell-based; conditions: for fold more potent than 81 and digoxin 82: EC50 comparison
γ-H2AX [1] = assay: Immunofluorescence DNA-damage response, HeLa; assay type: cell-based, human; conditions: 24 h, 79a 0.015 µM, 92 0.012 µM
caspase-3 = assay: Immunofluorescence apoptosis, HeLa; assay type: cell-based, human; conditions: 24 h, 79a 0.015 µM, 92 0.012 µM
caspase-3 activation = assay: Immunofluorescence apoptosis, NIH-3T3; assay type: cell-based, mouse; conditions: NIH-3T3, 24 h; 79a 0.111 µM, 92 0.038 µM, 97 0.042 µM; mitomycin C as validation
cancer cell lines = assay: Broad anticancer activity over cancer cell lines; assay type: cell-based; conditions: range over cancer cell lines
MDA-MB-231 = assay: Proliferation EC50, MDA-MB-231; assay type: cell-based, human; conditions: for EC50: read-out: EC50 MDA-MB-231, MDA-MB-231; for fold more potent than 79a: MDA-MB-231, EC50 comparison
[2] = test system: MEFs (a mouse embryonic fibroblast line); assay: Toxicity against MEF; assay type: cell-based; conditions: 3 µM
γ-H2AX [3] = assay: Immunofluorescence DNA-damage response, NIH-3T3; assay type: cell-based, mouse; conditions: NIH-3T3, 24 h; 79a 0.111 µM, 92 0.038 µM, 97 0.042 µM; mitomycin C as validation
[4] = test system: HFF1 (a human fibroblast line); assay: Toxicity against HFF1; assay type: cell-based
[5] = test system: HEK293T, HeLa, Cos7, Raji, NIH-3T3; assay: AlamarBlue proliferation screen over a cell line panel; assay type: cell-based; conditions: 2 days
How it was run: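 Panel includes Raji (human Burkitt's lymphoma, grown in suspension) and NIH-3T3 (non-transformed mouse fibroblast) alongside adherent lines. Test compounds were screened at 2 µM and 0.6 µM, and proliferation was read by AlamarBlue over 2 days. The assay was validated by comparing normalized AlamarBlue signal averages of DMSO-treated cells with those of cells given 2 µg/ml puromycin (Z′ factor calculated).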

HEPG2 = assay: Proliferation EC50, HEPG2; assay type: cell-based, human; conditions: HEPG2, EC50 comparison
[6] = test system: HF-II-E (a hepatoma line from rat); assay: Toxicity against HF-II-E; assay type: cell-based
U87 = assay: Proliferation EC50, U87; assay type: cell-based, human; conditions: U87, EC50 comparison
[7] = test system: RAW (a virally-transformed mouse macrophage line); assay: Toxicity against RAW; assay type: cell-based
[8] = read-out: EC50 in HEK293T cells, HEK293T, 5 most potent compounds
[9] = Homo sapiens, HEK-293T, 48 h, read-out: EC50 in HEK293T
[10] = read-out: EC50 in HEK293T, HEK293T, proliferation over 2 days, AlamarBlue
[11] = Homo sapiens, HEK-293T, read-out: EC50 in HEK293T cells

C[C@@H]1O[C@@H](O[C@H]2CC[C@@]3(CO)[C@H](CC[C@@H]4[C@@H]3CC[C@]3(C)[C@@H](C5=CC(=O)OC5)CC[C@]43O)C2)[C@H](O)[C@H](O)[C@H]1O [79a, cannogenol-L-α-rhamnoside]
toxicity against NIH-3T3 (NIH-3T3): nontoxic | toxicity to NIH-3T3 (NIH-3T3): none of which were toxic to NIH-3T3 | EC50 (NIH-3T3): > 3000 nM | fold more potent than 81 and digoxin 82 (HEK293T; HEK293T): 2–3 fold | EC50 (HEK293T; [8]): < 100 nM | γ-H2AX upregulation (γ-H2AX [1]): upregulated significantly | caspase-3 upregulation (caspase-3): Little upregulation | caspase-3 activation (caspase-3 activation): did not upregulate | concentrations of broad anticancer activity (cancer cell lines): 10 to 100 nM | EC50 (MDA-MB-231): 111 nM | toxicity against MEF [2]: nontoxic | γ-H2AX upregulation (DNA-damage response) (γ-H2AX [3]): did not upregulate

CN[C@@H]1C[C@H]2O[C@@](C)([C@@H]1OC)n1c3ccccc3c3c4c(c5c6ccccc6n2c5c31)C(=O)NC4 [Staurosporine, reference compound]
γ-H2AX upregulation (γ-H2AX [1]): upregulated | caspase-3 upregulation (caspase-3): upregulated

Cc1c2oc3c(C)ccc(C(=O)N[C@@H]4C(=O)N[C@H](C(C)C)C(=O)N5CCC[C@H]5C(=O)N(C)CC(=O)N(C)[C@@H](C(C)C)C(=O)O[C@@H]4C)c3nc-2c(C(=O)N[C@@H]2C(=O)N[C@H](C(C)C)C(=O)N3CCC[C@H]3C(=O)N(C)CC(=O)N(C)[C@@H](C(C)C)C(=O)O[C@@H]2C)c(N)c1=O [actinomycin D] (I: T[dV]P[Sar][NMeV] / II: T[dV]P[Sar][NMeV]; ester I:1-I:C, II:1-II:C; linker I:N-II:N via Actinocin(9to1))
EC50 (HEK293T; [9]): 2 nM

C[C@H]1CCC/C=C/[C@@H]2C[C@H](O)C[C@H]2[C@H](O)/C=C/C(=O)O1 [brefeldin A]
EC50 (HEK293T; [9]): 200 nM

C[C@]12C[C@@H](O)[C@H]3[C@@H](CC[C@]4(O)C[C@@H](O)C[C@@H](O)[C@]34CO)[C@@]1(O)CC[C@@H]2C1=CC(=O)OC1 [compound 1, ouabagenin]
toxicity to NIH-3T3 (NIH-3T3): none of which were toxic to NIH-3T3 | EC50 (HEK293T; [10]): < 1000 nM | effect against HFF1 [4]: effective

C[C@@H]1O[C@@H](O[C@H]2C[C@@H](O)[C@]3(CO)[C@H]4[C@H](O)C[C@]5(C)[C@@H](C6=CC(=O)OC6)CC[C@]5(O)[C@@H]4CC[C@]3(O)C2)[C@H](O)[C@H](O)[C@H]1O [compound 2, ouabain]
toxicity to NIH-3T3 (NIH-3T3): none of which were toxic to NIH-3T3 | EC50 (HEK293T; [9]): < 1000 nM | effect against HFF1 [4]: effective

C[C@]12CC[C@H]3[C@@H](CC[C@@H]4C[C@@H](O)CC[C@@]43CO)[C@@]1(O)CC[C@@H]2C1=CC(=O)OC1 [compound 5, cannogenol]
activity against NIH-3T3 in proliferation screen (NIH-3T3; 2 µM, 2 days): activity against every line except NIH-3T3 | EC50 (HEK293T; [10]): ~1000 nM | activity in proliferation screen ([5]; 0.6 µM): affecting most lines | activity in proliferation screen ([5]; 2 µM): active

C[C@]12CC[C@H](O)C[C@H]1CC[C@@H]1[C@@H]2CC[C@]2(C)[C@@H](C3=CC(=O)OC3)CC[C@]12O [compound 80, digitoxigenin, reference compound]
toxicity to NIH-3T3 (NIH-3T3): none of which were toxic to NIH-3T3 | EC50 (HEK293T; [9]): < 1000 nM

C[C@H]1O[C@@H](O[C@H]2[C@@H](O)C[C@H](O[C@H]3[C@@H](O)C[C@H](O[C@H]4CC[C@@]5(C)[C@H](CC[C@@H]6[C@@H]5CC[C@]5(C)[C@@H](C7=CC(=O)OC7)CC[C@]65O)C4)O[C@@H]3C)O[C@@H]2C)C[C@H](O)[C@@H]1O [compound 81, digitoxin]
toxicity to NIH-3T3 (NIH-3T3): none of which were toxic to NIH-3T3 | EC50 (HEK293T; [9]): < 1000 nM | EC50 (HEK293T; [11]): < 100 nM | effect against HFF1 [4]: effective

C[C@H]1O[C@@H](O[C@H]2[C@@H](O)C[C@H](O[C@H]3[C@@H](O)C[C@H](O[C@H]4CC[C@@]5(C)[C@H](CC[C@@H]6[C@@H]5C[C@@H](O)[C@]5(C)[C@@H](C7=CC(=O)OC7)CC[C@]65O)C4)O[C@@H]3C)O[C@@H]2C)C[C@H](O)[C@@H]1O [compound 82, digoxin]
toxicity to NIH-3T3 (NIH-3T3): none of which were toxic to NIH-3T3 | EC50 (HEK293T; [9]): < 1000 nM | EC50 (HEK293T; [11]): < 100 nM

C[C@@H]1O[C@H](O[C@H]2CC[C@]3(CO)[C@H]4CC[C@]5(C)[C@@H](C6=CC(=O)OC6)CC[C@]5(O)[C@@H]4CC[C@]3(O)C2)[C@H](O)[C@H](O)[C@H]1O [compound 92, strophanthidol-L-α-rhamnoside]
toxicity against NIH-3T3 (NIH-3T3): nontoxic | EC50 (NIH-3T3): > 3000 nM | fold more potent than 81 and digoxin 82 (HEK293T; HEK293T): 2–3 fold | EC50 (HEK293T; [8]): < 100 nM | γ-H2AX upregulation (γ-H2AX [1]): upregulated significantly | fold more potent than 79a (HEPG2): 3–4 fold | caspase-3 upregulation (caspase-3): Little upregulation | caspase-3 activation (caspase-3 activation): did not upregulate | effect against HF-II-E [6]: ineffective | concentrations of broad anticancer activity (cancer cell lines): 10 to 100 nM | fold more potent than 79a (MDA-MB-231): 3–4 fold | EC50 (MDA-MB-231): 38 nM | fold more potent than 79a (U87): 3–4 fold | toxicity against MEF [2]: nontoxic | γ-H2AX upregulation (DNA-damage response) (γ-H2AX [3]): did not upregulate

C[C@@H]1O[C@@H](O[C@H]2CC[C@@]3(C)[C@H](CC[C@@H]4[C@@H]3CC[C@]3(C)[C@@H](C5=CC(=O)OC5)CC[C@]43O)C2)[C@H](O)[C@H](O)[C@H]1O [compound 97, digitoxigenin-L-α-rhamnoside]
toxicity against NIH-3T3 (NIH-3T3): nontoxic | EC50 (NIH-3T3): > 3000 nM | fold more potent than 81 and digoxin 82 (HEK293T; HEK293T): 2–3 fold | EC50 (HEK293T; [8]): < 100 nM | fold more potent than 79a (HEPG2): 3–4 fold | caspase-3 activation (caspase-3 activation): did not upregulate | effect against HF-II-E [6]: ineffective | concentrations of broad anticancer activity (cancer cell lines): 10 to 100 nM | fold more potent than 79a (MDA-MB-231): 3–4 fold | EC50 (MDA-MB-231): 42 nM | effect against RAW [7]: ineffective | fold more potent than 79a (U87): 3–4 fold | toxicity against MEF [2]: nontoxic | γ-H2AX upregulation (DNA-damage response) (γ-H2AX [3]): did not upregulate

CO[C@@]12[C@H](COC(N)=O)C3=C(C(=O)C(C)=C(N)C3=O)N1C[C@@H]1N[C@@H]12 [mitomycin C, reference compound]
EC50 (HEK293T; [9]): 4000 nM | caspase-3 activation (caspase-3 activation): Caspase-3-uregulation only in NIH-3T3 | γ-H2AX upregulation (DNA-damage response) (γ-H2AX [3]): DDR-upregulation
